Laboratory results: PubChem BioAssay AID822 (SRMLSC, 2007)

Tested on: HUVEC proliferation, viability ATP luminescence
Assay: growth suppression of umbilical vein endothelial cells – cell-based, HUVEC, ATP luminescence, dose response (AID 822);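 also: cells exposed to compound for 72 h before the ATP read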
Outline: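 Assay system: HUVEC primary endothelial cells, low passage (≤12) | Doses: 0.039–20 µM, 0.2% DMSO | Incubation: 72 h compound exposure at 37 °C | Detection: CellTiter-Glo ATP luminescence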

SMILES | EC50 [µM]
CCSc1nnc(NC(=O)c2ccccn2)s1 | 1.81
N#C/C(=C/c1ccc(N2CCCCCC2)o1)c1ccc(F)cc1 | 12.6
CC1CC(C)CN(S(=O)(=O)c2ccc(C(=O)Nc3nnc(-c4cccs4)o3)cc2)C1 (stereo not drawn) | 3.04
COc1ccc2[nH]c(=O)c(CN(C3CCCCC3)C(c3nnnn3Cc3ccco3)C(C)C)cc2c1 (stereo not drawn) | 8.72
Cc1ccc(C2Oc3ccccc3C3=C2C(c2cccs2)n2ncnc2N3)cc1 (stereo not drawn) | 13.4
Cc1cc(/C=N/n2cnnc2)c(C)n1-c1ccc(OCc2ccc(Cl)cc2Cl)cc1 | 4.39
O=C(Nc1ccc2nn(-c3ccccc3)nc2c1)c1ccc2c(c1)OCO2 | 20.8
Cc1cc2c(N=O)c(NO)ccc2[nH]1 | 5.96
CN1CCN(c2ccccc2NC(=O)c2cccc(OCc3ccccc3)c2)CC1 | 10.8
Cc1cccc(C)c1OCC(=O)N=Nc1c(O)[nH]c2ccc(Br)cc12 | 7.15
O=C1NCCCC2c3cc(O)c4ccccc4c3OC12N1CCCCC1 (stereo not drawn) | 3.25
COc1ccc(OC)c(CCNC(=O)Cn2sc3nc(C)cc(C)c3c2=O)c1 | 12.1
N#C/C(=C/c1ccc(N2CCCCCC2)o1)c1ccc(Cl)cc1 | 18.3
Oc1ccc(Nc2nc(-c3ccc4ccccc4c3)cs2)cc1 | 5.83
CC1=CC(C)(C)Nc2ccc(OC(=O)c3cccnc3)cc21 | 12.3
CC(=O)Nc1ccc(NC2=Nc3ccccc3N3C2=Nc2c(c(C)nn2-c2ccccc2)C3c2ccccc2)cc1 (stereo not drawn) | 15.8
CC[n+]1cc(-c2ccccc2)nc(N2CCOCC2)n1 | 9.86
COc1ccccc1N1CCN(CC(=O)c2c(C)[nH]c3cc(C)ccc23)CC1 | 10.2
CCOc1ccc2nc(NC(=O)CN3CCC(n4nnc5cc(F)ccc54)CC3)sc2c1 | 8.42
COc1ccc(CNC(=O)C(C#N)c2nc3ccccc3nc2N2CCN(C)CC2)cc1 (stereo not drawn) | 6.92
CCN(CC)CCn1c2ccccc2c2cnc(N)c(C#N)c21 | 15.2
CC1(C)Cc2c(c(N3CCOCC3)nc3snc(N)c23)CO1 | 11
Cn1cc(/C=N/n2cnc3scc(-c4ccccc4)c3c2=O)c2ccccc21 | 4.94
O=C(Nc1cccc(-c2nc3ncccc3o2)c1)c1cc2ccccc2o1 | 14.1
COc1ccc(Nc2nc(N3CCCC3)nc3ccccc23)c(OC)c1 | 12.5
Cc1cccc(CS(=O)(=O)c2nnc([C@H](Cc3ccccc3)NC(=O)OC(C)(C)C)o2)c1 | 9.97
OCCNc1nc2ccccc2n1-c1ncnc2sc3c(c12)CCC3 | 11.4

SMILES | EC50 [µM]
CC(C)(C)C1CC=C2C(C#N)=C(N)C(C#N)(C#N)C(c3cccs3)C2C1 (stereo not drawn) | 12.2
CN1C[C@H](CNC(=O)OCc2ccccc2)C[C@@H]2c3cccc4c3c(cn4C)C[C@H]21 | 8.44
O=C(COC(=O)c1cccnc1Nc1cccc(C(F)(F)F)c1)NCc1ccc2c(c1)OCO2 | 13.5
O=C(Nc1ccc2c(c1)OCO2)c1cc(C2CC2)on1 | 6.54
CCOC(=O)C1=C(N)n2c(s/c(=C/c3ccco3)c2=O)=C(C(=O)OC)C1c1ccco1 (stereo not drawn) | 5.98
Oc1c(CN2CCN(c3ccccn3)CC2)cc(Cl)c2cccnc12 | 7.42
COc1ccc(NC(=O)/C(Cl)=C(/Cl)S(=O)(=O)Cc2ccccc2)cn1 | 4.48
O=C1C2=C(NC(=S)NC2c2ccc(Cl)cc2)NC(c2ccc(Cl)cc2)N1c1ccc(Cl)cc1 (stereo not drawn) | 5.96
COc1ccc(-c2cc(C(=O)Nc3cc(C)n(Cc4ccc(Cl)cc4)n3)no2)cc1OC | 9.64
Cc1cccc(N2CCN(C(=O)c3ccc4nc(-c5ccco5)c(-c5ccco5)nc4c3)CC2C)c1 (stereo not drawn) | 9.47
Cc1cc(NC(=O)c2cc(-c3ccncc3)nc3c(C)cccc23)no1 | 6.87
CCn1c(=N)n(CC(=O)C23CC4CC(CC(C4)C2)C3)c2ccccc21 | 8.77
N/C(Cc1ccc(Cl)cc1)=N\OC(=O)c1ccc2ccccc2c1 | 9.87
CN1CCN(C(=O)c2ccc(COc3ccc(Cl)cc3Cl)cc2)CC1 | 13.3
Cc1nc(Nc2ccc3c(c2)OCCO3)c2nnn(Cc3ccccc3Cl)c2n1 | 7.13
Cc1cccc(C)c1N1CCN(c2ccc3nnc(C(F)(F)F)n3n2)CC1 | 5.78
COc1cc(/C=C/c2ccc3cccc(OC)c3n2)c(OC(C)=O)c([N+](=O)[O-])c1 | 6.27
CC(=O)c1cccc(NC(=O)Nc2ccc3c(c2)N(C)C(=O)CS3)c1 | 9.94
CN1CCN(c2nc3ccccc3nc2C(C#N)C(=O)OC2CCCCC2)CC1 (stereo not drawn) | 3.87
COc1ccccc1N1C(=O)N(C(C)=O)C2C1Nc1ccccc1N2C (stereo not drawn) | 6.17
O=c1[nH]c(Nc2nc3ccccc3o2)nc2c1CCCC2 | 17.3
CCOC(=O)Cc1c(C)nc2c(-c3cccc(Br)c3)c[nH]n2c1=O | 3.01
Cc1cc(NC(=O)CSc2nc3c(sc4ccccc43)c(=O)n2CCCN2CCOCC2)n[nH]1 | 18.2
CCOc1cc(S(=O)(=O)N2CC=C(c3ccc(F)cc3)CC2)c(OCC)cc1-n1cnnn1 | 20
Cc1cc2c(cc1C)CSC(c1c(O)ccc3ccccc13)SC2 | 5.81
COc1ccc(-n2nnnc2S(=O)(=O)CC(=O)N2CCCCC2)cc1 | 7.76
